Data from paper PMC11327602 (Heliyon, 2024).
“And” between values parts separate entries of the source, which are not always exact repeats. Equal entries are not always repeated. Where two headings read alike, the source gives them in different places.

Experiments:
[1] = Superoxide anion scavenging assay; conditions: for IC50: read-out: superoxide anion scavenging IC50
[2] = DPPH free radical scavenging activity; conditions: for IC50: read-out: DPPH scavenging IC50
jack bean urease = jack bean urease (Canavalia ensiformis, UniProt P07374); test: Urease inhibition assay; type: biochemical; conditions: for IC50: 3 experiments
Sequence of jack bean urease (P07374 whole entry, looked up): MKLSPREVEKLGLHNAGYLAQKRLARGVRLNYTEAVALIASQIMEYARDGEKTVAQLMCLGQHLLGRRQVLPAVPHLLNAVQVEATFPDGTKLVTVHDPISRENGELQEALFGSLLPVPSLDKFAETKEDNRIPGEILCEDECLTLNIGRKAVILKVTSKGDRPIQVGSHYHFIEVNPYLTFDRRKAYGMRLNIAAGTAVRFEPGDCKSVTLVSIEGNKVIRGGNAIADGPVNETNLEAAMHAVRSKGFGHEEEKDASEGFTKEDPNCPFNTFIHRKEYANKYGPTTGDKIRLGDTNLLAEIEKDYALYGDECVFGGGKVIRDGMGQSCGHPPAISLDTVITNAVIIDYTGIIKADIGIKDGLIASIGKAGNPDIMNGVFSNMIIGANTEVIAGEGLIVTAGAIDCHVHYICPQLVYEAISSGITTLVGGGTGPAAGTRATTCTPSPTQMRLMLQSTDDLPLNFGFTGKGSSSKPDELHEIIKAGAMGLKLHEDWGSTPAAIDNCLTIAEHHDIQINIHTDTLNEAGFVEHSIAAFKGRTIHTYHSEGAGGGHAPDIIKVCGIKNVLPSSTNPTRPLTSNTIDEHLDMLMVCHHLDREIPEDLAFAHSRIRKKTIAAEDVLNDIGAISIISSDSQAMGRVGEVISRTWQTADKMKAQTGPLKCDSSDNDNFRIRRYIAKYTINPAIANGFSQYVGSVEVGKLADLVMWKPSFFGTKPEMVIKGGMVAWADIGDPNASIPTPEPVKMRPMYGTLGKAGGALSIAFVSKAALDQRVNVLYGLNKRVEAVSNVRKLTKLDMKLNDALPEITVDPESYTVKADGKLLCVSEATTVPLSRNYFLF

ABTS method = conditions: for IC50: read-out: ABTS scavenging IC50
[3] = biological target: Bacillus Pasteurii urease (Sporosarcina pasteurii, UniProt P41020); test: Urease inhibition assay; type: biochemical; conditions: 3 experiments
Sequence of Bacillus Pasteurii urease (P41020 whole entry): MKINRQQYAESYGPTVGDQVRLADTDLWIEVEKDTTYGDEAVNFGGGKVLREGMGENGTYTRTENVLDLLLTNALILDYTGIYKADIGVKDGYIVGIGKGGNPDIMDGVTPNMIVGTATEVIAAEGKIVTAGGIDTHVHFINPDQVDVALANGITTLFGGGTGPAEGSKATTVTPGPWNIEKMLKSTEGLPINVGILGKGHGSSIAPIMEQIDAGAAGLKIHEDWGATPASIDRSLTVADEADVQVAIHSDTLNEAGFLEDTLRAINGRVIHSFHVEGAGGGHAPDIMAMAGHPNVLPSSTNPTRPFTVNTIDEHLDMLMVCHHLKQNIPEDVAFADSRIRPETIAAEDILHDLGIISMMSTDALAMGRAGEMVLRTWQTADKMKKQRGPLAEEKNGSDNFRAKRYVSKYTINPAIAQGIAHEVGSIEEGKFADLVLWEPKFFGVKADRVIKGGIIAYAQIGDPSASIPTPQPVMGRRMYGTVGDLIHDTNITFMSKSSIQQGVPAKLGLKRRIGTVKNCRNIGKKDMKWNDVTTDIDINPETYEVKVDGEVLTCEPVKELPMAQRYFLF
Sequence of Bacillus Pasteurii urease (P41021 whole entry partner): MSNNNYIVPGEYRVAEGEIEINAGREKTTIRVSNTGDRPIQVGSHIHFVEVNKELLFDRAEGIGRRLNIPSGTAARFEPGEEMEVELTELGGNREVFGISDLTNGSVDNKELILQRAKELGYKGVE
Sequence of Bacillus Pasteurii urease (P41022 whole entry partner): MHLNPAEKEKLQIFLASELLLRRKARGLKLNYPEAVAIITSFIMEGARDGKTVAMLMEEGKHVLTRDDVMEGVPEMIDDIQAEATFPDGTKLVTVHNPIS

α-Glucosidase = α-Glucosidase (Saccharomyces cerevisiae, UniProt P53341); test: α-Glucosidase inhibition assay; type: biochemical
Sequence of α-Glucosidase (P53341 whole entry): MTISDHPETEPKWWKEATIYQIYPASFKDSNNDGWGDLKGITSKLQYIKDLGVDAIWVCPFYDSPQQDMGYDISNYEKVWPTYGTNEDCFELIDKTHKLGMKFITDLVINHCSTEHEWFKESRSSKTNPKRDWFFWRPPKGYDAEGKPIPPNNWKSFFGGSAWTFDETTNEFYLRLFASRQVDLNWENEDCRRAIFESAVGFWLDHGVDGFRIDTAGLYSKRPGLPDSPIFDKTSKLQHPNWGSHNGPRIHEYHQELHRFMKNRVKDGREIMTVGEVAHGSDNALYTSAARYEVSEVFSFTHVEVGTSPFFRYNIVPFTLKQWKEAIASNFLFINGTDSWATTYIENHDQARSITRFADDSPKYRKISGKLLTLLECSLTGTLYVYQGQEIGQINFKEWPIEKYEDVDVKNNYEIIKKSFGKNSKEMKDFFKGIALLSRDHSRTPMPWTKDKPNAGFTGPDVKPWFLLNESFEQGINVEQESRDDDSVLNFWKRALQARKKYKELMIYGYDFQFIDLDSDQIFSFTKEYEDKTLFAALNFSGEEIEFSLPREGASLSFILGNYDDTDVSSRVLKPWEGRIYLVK
Procedure, shortened: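 Test compound (200–800 μg/mL) pre-incubated 5 min at 37 °C with 2 % w/v starch (sucrose) solution in 0.2 M Tris buffer, pH 8.0. 5 mM p-nitrophenyl-α-D-glucopyranoside added intermittently, then α-glucosidase (1 U/mL), 40 min at 35 °C. Stopped with […]; absorbance read at 405 nm. % inhibition = (control − sample)/control × 100; samples above 50 % taken to IC50.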

[4] = Enzyme (SEM ±) J.B Urease, IC50, mean ± SEM
[5] = Enzyme (SEM ±) B.P Urease, IC50, mean ± SEM

Compound	superoxide anion % scavenging ([1]; 25 μM)	superoxide anion % scavenging ([1]; 50 μM)	superoxide anion % scavenging ([1]; 75 μM)	superoxide anion % scavenging ([1]; 100 μM)	IC50 [1]	DPPH % Scavenging ([2]; 50 μM)	DPPH % Scavenging ([2]; 75 μM)	DPPH % Scavenging ([2]; 100 μM)	IC50 [2]	Types of inhibition (urease) (jack bean urease)	IC50 (jack bean urease; [4]) [µM]	ABTS % Scavenging (ABTS method; 10 μM)	ABTS % Scavenging (ABTS method; 20 μM)	ABTS % Scavenging (ABTS method; 30 μM)	ABTS % Scavenging (ABTS method; 40 μM)	ABTS % Scavenging (ABTS method; 50 μM)	IC50 (ABTS method)	DPPH % Scavenging ([2]; 25 μM) [%]	IC50 [3, 5] [µM]	Type of Inhibition (α-glucosidase and α-amylase) (α-Glucosidase)	also measured
O=C1O[C@H]([C@@H](O)CO)C(O)=C1O [Ascorbic acid, reference compound]	39 ± 0.09% and 49 ± 0.05% and 35 ± 0.33% and 25 ± 0.03%	55 ± 0.05% and 53 ± 0.03% and 57 ± 0.13% and 60 ± 0.07%	77 ± 0.12% and 75 ± 0.15% and 86 ± 0.53% and 67 ± 0.11%	90 ± 0.02% and 93 ± 0.01% and 99 ± 0.11% and 82 ± 0.01%	33.4 µM and 35.4 µM and 39.1 µM and 38 µM	70.3 ± 0.01% and 68.2 ± 0.17% and 58.1 ± 0.05% and 69.3 ± 0.41%	85.3 ± 0.01% and 88.1 ± 0.02% and 79.1 ± 0.12% and 95.3 ± 0.01%	97.2 ± 0.2% and 94.2 ± 0.5% and 84.2 ± 0.18% and 105.2 ± 0.2%	30.4 µM and 42.2 µM and 45.1 µM and 35 µM												
Cc1ccc(S(=O)(=O)N(Cc2ccccc2)c2nccs2)cc1 [Compound 19, N-Benzyl-4-methyl-N-(thiazol-2-yl)benzenesulfonamide]	32 ± 0.07%	59 ± 0.25%	80 ± 0.11%	88 ± 0.01%	42 ± 0.15 µM	65.8 ± 0.03%	89.6 ± 0.11%	95.1 ± 0.41%	40.01 ± 0.01 µM	Competitive	26.15 ± 0.02	18.01 ± 0.09%	37.05 ± 0.04%	41.09 ± 0.01%	69.02 ± 0.03%	89.03 ± 0.91%	37.01 ± 0.04 µM	39.1 ± 0.2	29.05 ± 0.01	Competitive	
COc1ccc(S(=O)(=O)N(Cc2ccccc2)c2nccs2)cc1 [Compound 20, N-Benzyl-4-methoxy-N-(thiazol-2-yl)benzenesulfonamide]	31 ± 0.02%	54 ± 0.12%	79 ± 0.22%	85 ± 0.25%	40 ± 0.06 µM	49.2 ± 0.01%	56.3 ± 0.83%	80.2 ± 0.01%	43.5 ± 0.03 µM	Competitive	20.6 ± 0.41	15.04 ± 0.2%	22.02 ± 0.05%	45.08 ± 0.06%	61.01 ± 0.03%	82.03 ± 0.07%	38.01 ± 0.06 µM	35.2 ± 0.1	22.1 ± 0.35	Non-competitive	
O=S(=O)(c1ccc(Br)cc1)N(Cc1ccccc1)c1nccs1 [Compound 21, N-benzyl-4-bromo-N-(thiazol-2-yl)benzenesulfonamide]	33 ± 0.3%	57 ± 0.13%	82 ± 0.01%	86 ± 0.11%	45 ± 0.03 µM	63.5 ± 0.11%	90.5 ± 0.16%	99.1 ± 0.32%	~45.2 µM and 45.2 µM	Non-competitive	23.06 ± 0.11	15.1 ± 0.05%	30.5 ± 0.04%	46.03 ± 0.11%	72.05 ± 0.15%	90.03 ± 0.51%	~33 µM and 33 µM	35.1 ± 0.05	27 ± 0.48	Competitive	
O=S(=O)(c1ccccc1)N(Cc1ccccc1)c1nccs1 [Compound 22, N-Benzyl-N-(thiazol-2-yl)benzenesulfonamide]	35 ± 0.02%	57 ± 0.15%	80 ± 0.25%	87 ± 0.15%	40 ± 0.06 µM	50.1 ± 0.11%	66.1 ± 0.23%	79.5 ± 0.05%	57.2 ± 0.07 µM	Competitive	15.31 ± 0.09	12.04 ± 0.01%	27.2 ± 0.5%	47.03 ± 0.06%	66.11 ± 0.31%	86.13 ± 0.12%	40.01 ± 0.01 µM	31.4 ± 0.08	18.7 ± 0.23	Non-competitive	
O=S(=O)(c1ccc(Cl)cc1)N(Cc1ccccc1)c1nccs1 [Compound 23, N-benzyl-4-chloro-N-(thiazol-2-yl)benzenesulfonamide]	39 ± 0.3%	60 ± 0.56%	89 ± 0.07%	103 ± 0.19%	47 ± 0.11 µM	57.3 ± 0.01%	70.5 ± 0.16%	93.05 ± 0.32%	49.15 ± 0.05 µM	Non-competitive	25.1 ± 0.28	19.5 ± 0.05%	39.5 ± 0.24%	55.13 ± 0.13%	76.01 ± 0.5%	93.03 ± 0.31%	30.01 ± 0.11 µM	32.6 ± 0.21	28.02 ± 0.07	Non-competitive	
O=S(=O)(c1ccc(F)cc1)N(Cc1ccccc1)c1nccs1 [Compound 24, N-benzyl-4-fluoro-N-(thiazol-2-yl)benzenesulfonamide]	33 ± 0.21%	45 ± 0.35%	84 ± 0.25%	97 ± 0.15%	59 ± 0.16 µM	44.1 ± 0.55%	75.1 ± 0.30%	89.4 ± 0.35%	62.5 ± 0.07 µM	Competitive	32.11 ± 0.13	25.11 ± 0.11%	33.6 ± 0.55%	44.31 ± 0.17%	48.23 ± 0.51%	76.23 ± 0.22%	42.12 ± 0.21 µM	21.3 ± 0.18	40.88 ± 0.26	Non-competitive	inhibition against both enzymes (α-glucosidase and α-amylase), in words (α-Glucosidase): weak inhibition
O=[N+]([O-])c1ccc(S(=O)(=O)N(Cc2ccccc2)c2nccs2)cc1 [Compound 25, N-benzyl-4-nitro-N-(thiazol-2-yl)benzenesulfonamide]						57.8 ± 0.11%	71.6 ± 0.03%	85.1 ± 0.41%	47.1 ± 0.08 µM	Non-competitive	48.1 ± 1.19	09.01 ± 0.09%	28.05 ± 0.04%	43.09 ± 0.01%	70.02 ± 0.03%	81.03 ± 0.91%	29.01 ± 0.14 µM	35.2 ± 0.2	53.32 ± 0.21	Non-competitive	inhibition against both enzymes (J.B. and B.P urease), in words (jack bean urease): weak inhibition
C=CCN(c1nccs1)S(=O)(=O)c1ccc(C)cc1 [Compound 26, N-Allyl-4-methyl-N-(thiazol-2-yl)benzenesulfonamide]	27 ± 0.07%	63 ± 0.01%	73 ± 0.11%	94 ± 0.51%	~36 µM and 36 µM	74.8 ± 0.3%	88.5 ± 0.1%	99.2 ± 0.2%	~38.3 µM and 38.3 µM	Non-competitive	30.11 ± 0.07	09.02 ± 0.03%	24.03 ± 0.01%	43.08 ± 0.09%	75.07 ± 0.02%	96.06 ± 0.21%	~33 µM and 33 µM	43.2 ± 0.8	38.2 ± 0.36	Competitive	
NC(N)=S [Thiourea, reference compound]																					IC50 (jack bean urease; read-out: Enzyme (SEM ±) J.B Urease, IC50, mean ± SEM): 10.12 ± 0.08 µM; IC50 ([3]; read-out: Enzyme (SEM ±) B.P Urease, IC50, mean ± SEM): 14.08 ± 0.05 µM
Cc1c(C)c2c(c(C)c1O)CCC(C)(C(=O)O)O2 (stereo not drawn) [Trolox, reference compound]												36.08 ± 0.1% and 26.05 ± 0.03% and 35.01 ± 0.3% and 18.08 ± 0.1%	58.02 ± 0.62% and 55.02 ± 0.12% and 65.2 ± 0.1% and 40.02 ± 0.62%	67.03 ± 0.02% and 70.03 ± 0.01% and 77.31 ± 0.07% and 55.03 ± 0.02%	85.01 ± 0.06% and 82.01 ± 0.05% and 89.01 ± 0.5% and 84.01 ± 0.06%	105.02 ± 0.02% and 109.2 ± 0.22% and 105.12 ± 0.21% and 93.02 ± 0.02%	16.4 µM and 19.4 µM and 17.5 µM and 20.3 µM				
